Legend:
Procathepsin L = Procathepsin L (Homo sapiens, UniProt P07711); experiment: Inhibition of cathepsin L
Procedure, shortened: (§1)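 Cathepsins B (2 nM), K (10 nM) or L (0.03 nM) in pH 6.1 phosphate/NaCl/DTT/EDTA/Tween-20 buffer. Preincubated 5 min at 37 °C with five inhibitor levels (10-90% inhibition), in duplicate. Cbz-Phe-Arg-AMC added at 5 and 2.5 µM (B, K) or 0.6 and 0.3 µM (L). AMC read at ex 355/em 450 nm for 5 min. Ki by Dixon plot.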

Cathepsin S = Cathepsin S (Homo sapiens, UniProt P25774); experiment: Inhibition of cathepsin S
Procedure, shortened: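 Cathepsin S at 0.6 nM in pH 6.1 100 mM sodium phosphate with 100 mM NaCl, 1 mM DTT, 1 mM EDTA and 0.001% Tween-20. Enzyme preincubated 5 min at 37 °C with five inhibitor concentrations (10-90% inhibition), in duplicate. Cbz-Leu-Arg-AMC added at 5 and 2.5 µM, then AMC read (ex 355/em 450 nm) over 5 min. Ki by Dixon method.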

Cathepsin B = Cathepsin B (Homo sapiens, UniProt P07858); experiment: Inhibition of cathepsin B; procedure, shortened: as §1
Cathepsin K = target: T1, Cathepsin K (Homo sapiens, UniProt P43235); experiment: Inhibition of cathepsin K; procedure, shortened: as §1
T1 sequence (P43235 whole entry): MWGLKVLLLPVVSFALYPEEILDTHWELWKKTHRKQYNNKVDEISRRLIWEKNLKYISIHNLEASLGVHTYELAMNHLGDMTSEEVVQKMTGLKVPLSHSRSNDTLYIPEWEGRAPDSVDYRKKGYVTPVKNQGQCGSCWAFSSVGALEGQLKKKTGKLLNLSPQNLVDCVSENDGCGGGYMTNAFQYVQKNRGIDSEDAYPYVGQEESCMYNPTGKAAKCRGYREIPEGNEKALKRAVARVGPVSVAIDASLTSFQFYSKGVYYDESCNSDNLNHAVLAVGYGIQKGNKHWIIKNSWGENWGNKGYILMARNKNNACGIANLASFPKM

Chain of Procathepsin L (P07711 whole entry): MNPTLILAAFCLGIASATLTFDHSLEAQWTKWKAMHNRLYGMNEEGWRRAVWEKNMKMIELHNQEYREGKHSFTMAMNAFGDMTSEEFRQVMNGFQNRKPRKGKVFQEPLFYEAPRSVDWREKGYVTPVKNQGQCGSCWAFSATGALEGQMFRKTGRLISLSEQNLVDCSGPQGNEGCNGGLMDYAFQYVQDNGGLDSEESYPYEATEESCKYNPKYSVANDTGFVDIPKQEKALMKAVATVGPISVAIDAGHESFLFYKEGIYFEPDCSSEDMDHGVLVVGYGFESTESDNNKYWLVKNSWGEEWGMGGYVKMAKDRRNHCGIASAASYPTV
Chain of Cathepsin S (P25774 whole entry): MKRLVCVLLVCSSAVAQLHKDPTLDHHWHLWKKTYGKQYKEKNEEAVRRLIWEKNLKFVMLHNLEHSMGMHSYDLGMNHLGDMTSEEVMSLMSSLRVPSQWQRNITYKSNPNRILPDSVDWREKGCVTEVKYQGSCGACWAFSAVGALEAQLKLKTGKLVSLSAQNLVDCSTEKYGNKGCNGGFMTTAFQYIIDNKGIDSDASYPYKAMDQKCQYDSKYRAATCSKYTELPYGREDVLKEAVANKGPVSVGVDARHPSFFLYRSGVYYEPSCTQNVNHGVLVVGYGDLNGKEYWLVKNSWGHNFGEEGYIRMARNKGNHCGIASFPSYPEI

Structure (SMILES)	IC50 (Procathepsin L) [µM]	Ki (Procathepsin L) [µM]	Ki (Cathepsin S) [µM]	IC50 (Cathepsin B) [µM]	Ki (Cathepsin B) [µM]	Ki (Cathepsin K) [µM]	IC50 (Cathepsin K) [µM]
CCCC[C@@H](C#N)n1cc([C@@](C)(NC(=O)c2ccccc2)C2CCCCC2)nn1	> 10	> 10	0.2	> 10	> 10	> 10	> 10
CCCC[C@@H](C#N)n1cc([C@@](C)(NC(=O)c2ccsc2)C2CCCCC2)nn1	> 10	> 10	0.018	> 10	> 10	1.7	
CCCC[C@@H](C#N)n1cc([C@@](C)(NC(=O)c2ccsc2)C2CCC(C)CC2)nn1 (stereo not given in full)	> 15	> 15	0.015			> 15	> 15

Further lines, results first:

IC50 (Procathepsin L) [µM]	Ki (Procathepsin L) [µM]	Ki (Cathepsin S) [µM]	IC50 (Cathepsin B) [µM]	Ki (Cathepsin B) [µM]	Ki (Cathepsin K) [µM]	IC50 (Cathepsin K) [µM]	Structure (SMILES)
> 10	> 10	0.42	> 10	> 10	0.43		CCCC[C@@H](C#N)n1cc([C@@](C)(NC(=O)c2ccsc2)C(C)C)nn1
> 10	> 10	1.2	> 10	> 10	0.88		CCCC[C@@H](C#N)n1cc([C@@](C)(NC(=O)c2ccccc2)C(C)C)nn1

From ChEMBL document CHEMBL1137397, “Identification of selective, nonpeptidic nitrile inhibitors of cathepsin s using the substrate activity screening method” (J Med Chem, 2006)
